In article PMC6401406 (Theranostics, 2019):
Like-named read-outs stand apart in the source and are kept apart here.

Key:
[1] = assay type: in vivo, Sprague-Dawley rats; settings: for Tmax: male, Sprague-Dawley, rat, iv, 30 mg/kg
Outline: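 Male 8-week-old Sprague-Dawley rats were acclimated ≥1 week, fasted 12 h, then given a single i.v. 30 mg kg-1 dose. Lung, liver, kidney, spleen, heart and heparinized plasma were collected at 0, 10, 30, 60, 120 and 240 min. Organs were saline-washed and stored at -80 °C. Sections underwent MALDI MSI with internal-standard correction; homogenates underwent LC-MS/MS. Identity was confirmed by accurate mass and tandem MS. Mean ± SD, three animals.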

[2] = cited from earlier work
[3] = cited from earlier work; remark: listed apart in the source

Row | Time of maximum concentration of demethylated metabolite in liver ([1]; rat liver after i.v. tetrandrine 30 mg kg^-1) | Detection of metabolite in liver tissue ([1]; rat liver after i.v. tetrandrine, MALDI MSI, accurate mass and tandem MS) | Tmax ([1]; kidney) | Tmax ([1]; liver) | Tmax ([1]; lung) | Compound | Half-life (t1/2) in blood versus heart ([2]; after i.v. administration) | Uptake efficiency in spleen versus other tissues [2] | Tmax in spleen ([2]; post-dose, spleen) | Distribution within kidney ([1]; rat kidney, 60 min post-dose, 3D MALDI imaging) | Relatively non-toxic dose [3]
1 | 4 h | detected | – | – | – | demethylated tetrandrine | – | – | – | – | –
2 | – | – | 30 min | 120 min | 10 min | COc1ccc2cc1Oc1ccc(cc1)C[C@H]1c3cc(c(OC)cc3CCN1C)Oc1c(OC)c(OC)cc3c1[C@H](C2)N(C)CC3 [tetrandrine, Tetrandrine] | generally similar | higher in spleen than other tissues | 270 min | mainly distributed in the cortex of kidney | up to 90 mg kg^-1 body weight
